Measured values from ChEMBL document CHEMBL4033652, “Design, synthesis, and pharmacological evaluation of 4-azolyl-benzamide derivatives as novel GPR52 agonists” (Bioorg Med Chem, 2017).
Values belong to the compound of their own block, whether it stands above or below them. Active and inactive are the calls of the source. No cut-off for these calls is given here.

Columns and labels:
[1] = target: T1, G-protein coupled receptor 52 (Homo sapiens, UniProt Q9Y2T5); assay: Agonist activity at human GPR52 expressed in CHO cells assessed as increase in cAMP level after 30 mins by AlphaScreen assay relative to (N-(2-hydroxyethyl)-3-(2-(3-(trifluoromethyl)benzyl)-1-benzofuran-4-yl)benzamide); format: functional, cell-based
Method in brief: (§1)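 CHO cells stably expressing human GPR52, 10,000 cells per well, exposed to compound 30 min at 37°C in HBSS with 5 mM HEPES pH 7.6, 0.5% BSA, 100 µM IBMX and 100 µM Ro20-1724. cAMP measured by AlphaScreen with acceptor and biotinylated donor beads after overnight room-temperature incubation. Emax set relative to the reference benzofuran benzamide (100%). EC50 taken from mean curves, n = 2–4, with 95% CI.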

[2] = target: T1, G-protein coupled receptor 52; assay: Agonist activity at human GPR52 expressed in CHO cells assessed as increase in cAMP level after 30 mins by AlphaScreen assay; format: functional, cell-based
Method in brief: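 CHO cells stably expressing human GPR52 (10,000/well) exposed to compound at various concentrations, 30 min, 37°C, in HBSS with 5 mM HEPES pH 7.6, 0.5% BSA, 100 µM IBMX and 100 µM Ro20-1724. AlphaScreen acceptor/donor beads added overnight at room temperature. Response expressed relative to a reference benzofuran agonist (100%). EC50 from mean curves, n = 2–4, 95% CI.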

Brain [3] = assay: AUC (0 to 24 hrs) in ICR mouse brain at 10 mg/kg, po by LC/MS/MS analysis; format: ADME, organism-based; design: time < 24 hr, dose 10 mg/kg, route oral; conditions: in vivo
Method in brief: (§2)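 Male ICR mice dosed orally at 10 or 30 mg/kg as a suspension in 0.5% methylcellulose. Blood and brain taken at 0.25, 0.5, 1, 2, 4, 8 and 24 h, n = 3 per time point. Plasma separated; brain homogenized in saline. Samples mixed with acetonitrile, centrifuged, supernatant quantified by LC/MS/MS.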

[4] = Metabolic stability in human liver microsomes at 1 uM after 15 to 30 mins in presence of NADPH by LC/MS/MS analysis; format: ADME, microsome; conditions: read-out: Stability
Method in brief: (§3)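 Human, rat or mouse liver microsomes (0.2 mg/mL protein) incubated with test compound at 1 µmol/L in 50 mmol/L phosphate buffer pH 7.4. Reaction started with an NADPH-generating system, run 15 and 30 min at 37°C, stopped with acetonitrile. Duplicates. Parent compound loss measured by LC/MS/MS.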

[5] = Tmax in ICR mouse plasma at 10 mg/kg, po by LC/MS/MS analysis; format: ADME, organism-based; method in brief: as §2
Mus musculus [6] = assay: Toxicity in ICR mouse model of methamphetamine-induced hyperlocomotion assessed as cataleptogenic effect at 10 mg/kg, po; format: organism-based; conditions: in vivo
[7] = target: G-protein coupled receptor 52 (Mus musculus, UniProt P0C5J4); assay: Agonist activity at mouse GPR52
Mus musculus [8] = assay: Anti-psychotic activity in ICR mouse assessed as inhibition of methamphetamine-induced hyperlocomotion at 10 mg/kg, po pretreated for 60 mins followed by methamphetamine administration measured after 150 mins; format: functional, organism-based
Method in brief: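 Male ICR mice aged 7–8 weeks, housed singly in activity-monitor cages and habituated 60 min. Compound given p.o. (1–30 mg/kg range tested). Methamphetamine 2 mg/kg s.c. given 60 min later. Activity counts recorded for 150 min after compound dosing. Mean ± SEM, t-test and Williams test.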

[9] = MRT in ICR mouse plasma at 10 mg/kg, po by LC/MS/MS analysis; format: ADME, organism-based; method in brief: as §2
[10] = MRT in ICR mouse plasma at 30 mg/kg, po by LC/MS/MS analysis; format: ADME, organism-based; method in brief: as §2
[11] = Tmax in ICR mouse brain at 10 mg/kg, po by LC/MS/MS analysis; format: ADME, organism-based; method in brief: as §2
Brain [12] = assay: AUC (0 to 24 hrs) in ICR mouse brain at 30 mg/kg, po by LC/MS/MS analysis; format: ADME, organism-based; design: time < 24 hr, dose 30 mg/kg, route oral; conditions: in vivo; method in brief: as §2
[13] = AUC (0 to 8 hrs) in Sprague-Dawley rat at 1 mg/kg, po administered as cassette dose by LC-MS/MS analysis; format: ADME, organism-based; design: time < 8 hr, dose 1 mg/kg, route oral; conditions: in vivo
Method in brief: (§4)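 Cassette dosing in non-fasted male SD rats (n = 3): i.v. 0.1 mg/kg or p.o. 1 mg/kg. Plasma prepared from blood, deproteinized, centrifuged, supernatant measured by LC/MS/MS. AUC taken over 0–8 h.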

[14] = Tmax in ICR mouse brain at 30 mg/kg, po by LC/MS/MS analysis; format: ADME, organism-based; method in brief: as §2
[15] = target: 5-hydroxytryptamine receptor 2A (Homo sapiens) (UniProt P28223); assay: Inhibition of 5-HT2 receptor (unknown origin) at 10 uM
[16] = target: G-protein coupled receptor 52 (Mus musculus) (UniProt P0C5J4); assay: Agonist activity at mouse GPR52 relative to (N-(2-hydroxyethyl)-3-(2-(3-(trifluoromethyl)benzyl)-1-benzofuran-4-yl)benzamide)
[17] = target: D(1A) dopamine receptor (Homo sapiens) (UniProt P21728); assay: Inhibition of dopamine D1 receptor (unknown origin) at 10 uM
[18] = MRT in ICR mouse brain at 10 mg/kg, po by LC/MS/MS analysis; format: ADME, organism-based; method in brief: as §2
[19] = Cmax in ICR mouse plasma at 30 mg/kg, po by LC/MS/MS analysis; format: ADME, organism-based; design: dose 30 mg/kg, route oral; method in brief: as §2
[20] = Protein binding in ICR mouse plasma at 1 uM after 24 hrs by LC/MS/MS based equilibrium dailysis method; format: ADME, cell-free; conditions: read-out: PPB (converted)
Method in brief: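 Plasma from male ICR mice spiked with compound at a final 1 µmol/L. Equilibrium dialysis (MWCO 6–8 kDa) against PBS for 24 h at room temperature. Both sides quantified by LC-MS/MS; bound fraction calculated from the plasma and PBS concentrations.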

[21] = MRT in ICR mouse brain at 30 mg/kg, po by LC/MS/MS analysis; format: ADME, organism-based; method in brief: as §2
[22] = Metabolic stability in rat liver microsomes at 1 uM after 15 to 30 mins in presence of NADPH by LC/MS/MS analysis; format: ADME, microsome; conditions: read-out: Stability; method in brief: as §3
[23] = Ratio of AUC (0 to 24 hrs) in ICR mouse brain to plasma at 30 mg/kg, po; format: ADME, organism-based; conditions: brain and plasma, read-out: Ratio AUC
[24] = Tmax in ICR mouse plasma at 30 mg/kg, po by LC/MS/MS analysis; format: ADME, organism-based; method in brief: as §2
[25] = Total clearance in Sprague-Dawley rat at 0.1 mg/kg, iv or 1 mg/kg, po administered as cassette dose by LC/MS/MS analysis; format: ADME, organism-based; conditions: in vivo; method in brief: as §4
[26] = AUC (0 to 24 hrs) in ICR mouse plasma at 10 mg/kg, po by LC/MS/MS analysis; format: ADME, organism-based; design: time < 24 hr, dose 10 mg/kg, route oral; method in brief: as §2
[27] = Metabolic stability in mouse liver microsomes at 1 uM after 15 to 30 mins in presence of NADPH by LC/MS/MS analysis; format: ADME, microsome; conditions: read-out: Stability; method in brief: as §3
[28] = Oral bioavailability in Sprague-Dawley rat at 1 mg/kg administered as cassette dose by LC-MS/MS analysis; format: ADME, organism-based; conditions: in vivo; method in brief: as §4
Homo sapiens = species: Homo sapiens; assay: Inhibition of AMPA receptor (unknown origin) at 10 uM
[29] = Cmax in ICR mouse brain at 10 mg/kg, po by LC/MS/MS analysis; format: ADME, organism-based; design: dose 10 mg/kg, route oral; method in brief: as §2
dopamine D2L receptor = dopamine D2L receptor (Homo sapiens, UniProt P14416); assay: Inhibition of dopamine D2L receptor (unknown origin) at 10 uM
[30] = Cmax in ICR mouse brain at 30 mg/kg, po by LC/MS/MS analysis; format: ADME, organism-based; design: dose 30 mg/kg, route oral; method in brief: as §2
[31] = Cmax in ICR mouse plasma at 10 mg/kg, po by LC/MS/MS analysis; format: ADME, organism-based; design: dose 10 mg/kg, route oral; method in brief: as §2
[32] = target: Glutamate [NMDA] receptor (Homo sapiens) (UniProt Q05586+Q12879+Q13224+O15399+O60391+Q14957+Q8TCU5); assay: Inhibition of NMDA receptor (unknown origin) at 10 uM
[33] = AUC (0 to 24 hrs) in ICR mouse plasma at 30 mg/kg, po by LC/MS/MS analysis; format: ADME, organism-based; design: time < 24 hr, dose 30 mg/kg, route oral; method in brief: as §2
[34] = Ratio of AUC (0 to 24 hrs) in ICR mouse brain to plasma at 10 mg/kg, po; format: ADME, organism-based; conditions: brain and plasma, read-out: Ratio AUC
[35] = target: T1, G-protein coupled receptor 52; assay: Agonist activity at human GPR52 expressed in CHO cells assessed as increase in cAMP level at 1 uM after 30 mins by AlphaScreen assay relative to (N-(2-hydroxyethyl)-3-(2-(3-(trifluoromethyl)benzyl)-1-benzofuran-4-yl)benzamide); format: functional, cell-based; method in brief: as §1

T1 sequence (Q9Y2T5 whole entry): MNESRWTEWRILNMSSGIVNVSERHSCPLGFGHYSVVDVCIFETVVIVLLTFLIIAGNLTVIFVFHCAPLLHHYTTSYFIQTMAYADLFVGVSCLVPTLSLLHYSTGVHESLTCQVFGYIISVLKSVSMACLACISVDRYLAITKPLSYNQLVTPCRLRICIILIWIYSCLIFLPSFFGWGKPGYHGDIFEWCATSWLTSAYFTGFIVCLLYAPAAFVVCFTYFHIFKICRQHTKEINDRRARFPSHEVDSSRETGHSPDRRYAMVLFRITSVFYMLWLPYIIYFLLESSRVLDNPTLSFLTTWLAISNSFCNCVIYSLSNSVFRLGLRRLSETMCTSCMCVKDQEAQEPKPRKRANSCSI
Sequence of G-protein coupled receptor 52 (Mus musculus, UniProt P0C5J4) (P0C5J4 whole entry): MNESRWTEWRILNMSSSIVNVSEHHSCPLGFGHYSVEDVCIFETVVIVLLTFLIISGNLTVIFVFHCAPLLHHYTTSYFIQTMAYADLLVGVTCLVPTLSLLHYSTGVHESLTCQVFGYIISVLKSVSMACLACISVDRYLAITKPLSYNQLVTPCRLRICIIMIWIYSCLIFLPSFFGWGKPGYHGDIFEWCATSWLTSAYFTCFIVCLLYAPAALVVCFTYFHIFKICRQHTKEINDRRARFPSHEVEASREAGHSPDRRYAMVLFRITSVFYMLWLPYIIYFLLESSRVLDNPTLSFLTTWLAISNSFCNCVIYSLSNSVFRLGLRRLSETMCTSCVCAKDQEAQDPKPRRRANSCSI
Sequence of G-protein coupled receptor 52 (Mus musculus) (P0C5J4 whole entry): as above
Sequence of dopamine D2L receptor (P14416 whole entry): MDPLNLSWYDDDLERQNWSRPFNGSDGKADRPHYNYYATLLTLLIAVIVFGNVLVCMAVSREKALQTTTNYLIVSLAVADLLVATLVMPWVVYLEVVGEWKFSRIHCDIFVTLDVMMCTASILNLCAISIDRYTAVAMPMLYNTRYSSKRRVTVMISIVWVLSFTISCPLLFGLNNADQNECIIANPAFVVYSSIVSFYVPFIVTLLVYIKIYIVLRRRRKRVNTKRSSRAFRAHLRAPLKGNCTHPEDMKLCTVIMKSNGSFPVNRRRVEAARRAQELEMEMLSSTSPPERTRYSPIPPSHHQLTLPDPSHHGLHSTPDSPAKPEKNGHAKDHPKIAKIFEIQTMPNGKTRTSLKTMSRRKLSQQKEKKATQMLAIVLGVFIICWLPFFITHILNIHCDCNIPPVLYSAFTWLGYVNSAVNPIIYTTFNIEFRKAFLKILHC
Sequence of D(1A) dopamine receptor (Homo sapiens) (P21728 whole entry): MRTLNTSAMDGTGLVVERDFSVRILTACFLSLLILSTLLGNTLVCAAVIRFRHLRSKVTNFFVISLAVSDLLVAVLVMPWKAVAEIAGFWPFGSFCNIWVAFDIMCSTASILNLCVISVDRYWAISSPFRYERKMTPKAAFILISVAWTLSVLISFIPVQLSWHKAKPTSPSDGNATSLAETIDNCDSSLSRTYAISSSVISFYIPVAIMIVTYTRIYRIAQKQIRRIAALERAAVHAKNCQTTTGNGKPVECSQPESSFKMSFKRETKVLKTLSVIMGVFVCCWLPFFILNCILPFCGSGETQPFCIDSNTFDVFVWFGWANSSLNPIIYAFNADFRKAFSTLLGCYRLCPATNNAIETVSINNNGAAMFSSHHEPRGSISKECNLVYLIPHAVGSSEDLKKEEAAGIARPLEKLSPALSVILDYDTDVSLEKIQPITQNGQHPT
Sequence of 5-hydroxytryptamine receptor 2A (Homo sapiens) (P28223 whole entry): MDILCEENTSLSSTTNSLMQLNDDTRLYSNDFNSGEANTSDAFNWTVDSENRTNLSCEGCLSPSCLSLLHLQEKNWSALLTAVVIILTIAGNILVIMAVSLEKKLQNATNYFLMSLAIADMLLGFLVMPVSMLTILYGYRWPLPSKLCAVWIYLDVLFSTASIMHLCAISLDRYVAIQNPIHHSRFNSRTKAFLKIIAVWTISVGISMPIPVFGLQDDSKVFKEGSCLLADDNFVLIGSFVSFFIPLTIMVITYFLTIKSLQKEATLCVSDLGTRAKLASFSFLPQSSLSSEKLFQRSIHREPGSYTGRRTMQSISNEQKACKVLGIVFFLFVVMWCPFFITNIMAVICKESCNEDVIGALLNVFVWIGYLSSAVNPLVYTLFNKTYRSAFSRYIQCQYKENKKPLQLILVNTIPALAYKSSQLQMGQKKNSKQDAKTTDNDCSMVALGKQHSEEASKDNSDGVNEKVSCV

Emax [1]: 87% | EC50 [2]: 1400 nM
SMILES: Cc1cc(C(N)=O)ccc1-c1sc(Cc2cccc(C(F)(F)F)c2)nc1C

Emax [1]: 92% | EC50 [2]: 110 nM
SMILES: Cc1nc(Cc2cccc(C(F)(F)F)c2)sc1-c1ccc(C(N)=O)c(C(F)(F)F)c1

Emax [1]: 75% | EC50 [2]: 130 nM
SMILES: Cc1cc(-c2sc(Cc3cccc(Cl)c3)nc2C)ccc1C(N)=O

Emax [1]: 84% | EC50 [2]: 380 nM
SMILES: Cc1nc(Cc2cccc(C(F)(F)F)c2)sc1-c1ccc(C(N)=O)c(F)c1

Emax [1]: 70% | EC50 [2]: 400 nM
SMILES: Cc1nc(Cc2cccc(C(F)(F)F)c2)sc1-c1ccc(C(N)=O)cn1

Emax [1]: 88% | EC50 [2]: 25 nM
SMILES: Cc1cc(-c2sc(Cc3cc(F)cc(Cl)c3)nc2C)ccc1C(N)=O

Emax [1]: 101% | EC50 [2]: 690 nM
SMILES: Cc1cc(-c2sc(Cc3cccc(N(C)C)c3)nc2C)ccc1C(N)=O

Emax [1]: 75% | EC50 [2]: 260 nM
SMILES: Cc1cc(-c2sc(Cc3cccc(F)c3)nc2C)ccc1C(N)=O

AUC (Brain [3]): 3.731 µg·h/g | microsomal CLint at 1 µM [4]: 17 µL/min/mg | Tmax [5]: 0.5 h | EC50 [7]: 71 nM | MRT [9]: 2.29 h | MRT [10]: 3.54 h | Tmax [11]: 0.5 h | AUC (Brain [12]): 10.414 µg·h/g | AUC(0-t) at 8 h [13]: 384 ng·h/mL | Tmax [14]: 1 h | inhibition [15]: < 50% | Emax [16]: 114% | inhibition [17]: < 50% | MRT [18]: 2.06 h | Cmax [19]: 1210 ng/mL | fraction unbound at 24 h, 1 µM [20]: 0.199 | MRT [21]: 3.25 h | microsomal CLint at 1 µM [22]: 9 µL/min/mg | Kp [23]: 1.68 | Tmax [24]: 1 h | clearance [25]: 23.5 mL/min/kg | AUC(0-t) at 24 h [26]: 2430 ng·h/mL | microsomal CLint at 1 µM [27]: 24 µL/min/mg | bioavailability [28]: 53.8% | inhibition (Homo sapiens): < 50% | Cmax [29]: 1020 ng/g | inhibition at 10 µM (dopamine D2L receptor): < 50% | Cmax [30]: 2330 ng/g | Cmax [31]: 688 ng/mL | inhibition [32]: < 50% | AUC(0-t) at 24 h [33]: 6200 ng·h/mL | Kp [34]: 1.53 | Emax [1]: 122% | EC50 [2]: 75 nM
SMILES: Cc1cc(-n2nc(Cc3cc(F)cc(C(F)(F)F)c3)nc2C)ccc1C(N)=O [TP-024]
Activity (Mus musculus [6]): Non-Toxic | inhibition (Mus musculus [8]): Active

Emax [35]: 11% | EC50 [2]: > 1000 nM
SMILES: Cc1nc(Cc2cccc(C(F)(F)F)c2)sc1-c1ccc(C(N)=O)nc1 [TP-024n]
